Hit rate of the full screen: of about 2,400 compounds, fewer than 10 were called active. Not all results are given here. A number with no mark means an inactive call.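 The calls were made as follows: active = average inhibition across replicates above the hit cutoff set in the earlier primary screen; inactive = the rest.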
These molecules were tested against Procathepsin L (Homo sapiens) (UniProt P07711) (assay: cathepsin L1 inhibitors, retest, confirmation, counter-screen for PFM18AAP inhibitor project, biochemical, QFRET, triplicate (AID 2178;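 also: 0% = median of test compound wells and 100% = Z-Phe-Ala-diazomethylketone 1 µM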)). Conditions: purified cathepsin L1, Z-Leu-Arg-MCA fluorescence; at 5.96 µM; active compounds read high.
How it was run: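 System – recombinant cathepsin L1, purified · Dosing – single nominal compound dose of 5.96 µM, 0.59% DMSO · Incubation – 30 min compound preincubation, then 90 min with substrate, 25 °C · Technique – fluorescence of released MCA at 0 and 90 min · Evaluation – percent inhibition from fluorescence change · Control set – full inhibition control, Z-Phe-Ala-diazomethylketone · Replicates – triplicate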

Sequence of Procathepsin L (Homo sapiens) (P07711 whole entry, looked up): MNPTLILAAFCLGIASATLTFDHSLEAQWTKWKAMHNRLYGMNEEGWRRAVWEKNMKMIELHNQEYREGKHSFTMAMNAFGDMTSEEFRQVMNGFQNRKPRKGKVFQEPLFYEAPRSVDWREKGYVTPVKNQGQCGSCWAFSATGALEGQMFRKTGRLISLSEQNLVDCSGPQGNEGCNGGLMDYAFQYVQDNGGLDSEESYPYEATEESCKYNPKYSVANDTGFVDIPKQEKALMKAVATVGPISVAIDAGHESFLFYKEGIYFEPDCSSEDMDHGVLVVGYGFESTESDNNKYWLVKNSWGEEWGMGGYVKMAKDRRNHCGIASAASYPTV

| SMILES | inhibition [%] |
| --- | --- |
| CCN(CC)c1ccc(NC(=O)CCc2nnc3ccc(N4CCCCC4)nn23)c(C)c1 | 1.25 |
| c1ccc2sc(NN=C3CCCC3)nc2c1 | 0.11 |
| Cc1ccc(S(=O)(=O)N/N=C\c2cc3c(cc2[N+](=O)[O-])OCO3)cc1 | -3.66 |
| Cc1csc(NC(=O)NC2(C(F)(F)F)Oc3ccccc3O2)n1 | -4.56 |
| Cn1c(SCC(=O)N/N=C/c2ccc(O)c(O)c2)nc2ccccc21 | -2.42 |
| O=C(O)CCn1c(O)c(C=C2N=c3ccccc3=N2)sc1=S | 2.67 |
| NC(=O)c1c(NC(=O)CSc2nnc(-c3ccco3)n2N)sc2c1CCCC2 | -6.97 |
| O=C(Nn1cnnc1)c1cc(Cl)ccc1Cl | -2.58 |
| CC(C)C1N=C2c3ccccc3N=C(SCC(=O)c3ccc(O)c(O)c3)N2C1=O (stereo not drawn) | 6.47 |
| COc1ccc(OCc2nnc3n2N=C(c2ccccc2)C(CC(=O)O)S3)cc1 (stereo not drawn) | 0.71 |
| Cc1ccc(C)c(NC(=O)NNC(=O)c2ccc3ccccc3c2O)c1 | -3.43 |
| CNC(=S)NNC(=O)c1ccc(N(C)C)cc1 | 3.16 |
| CCN(CC)c1ccc(/C=N/Nc2nc(C)cc(C)n2)c(O)c1 | 4.21 |
| COc1ccc(OCc2n[nH]c(=S)n2N)cc1 | -6.49 |
| Cc1cc(C)nc(Nc2ncn[nH]2)n1 | -0.26 |
| O=C(Oc1ccc(Br)cc1C(=S)N1CCOCC1)c1cccc([N+](=O)[O-])c1 | -0.38 |
| Cc1ccc(-c2ccc(/C=C(\C#N)C(N)=S)o2)c([N+](=O)[O-])c1 | -0.99 |
| O=C(CN1CCN(c2ccc(O)cc2)CC1)Nc1ccc(-c2ccccc2)cc1 | -1.37 |
| Oc1ccc(/C=N/Nc2ccc(C(F)(F)F)cn2)cc1O | -2.87 |
| CCCc1nc2ccccc2c(=O)n1/N=C/c1ccc(O)c(O)c1 | -0.21 |
| Cc1cc(C)nc(NNC2=CC(=O)CC(C)(C)C2)n1 | -3.35 |

| SMILES | inhibition [%] |
| --- | --- |
| CCN(CC)c1ccc2oc(=O)c(C)nc2c1 | -1.42 |
| COc1c(O)ccc2c1CN1CCc3cc4c(cc3C1C2)OCO4 (stereo not drawn) | -3.11 |
| CC(C)(C)c1nnc(N/N=C/c2ccc(O)cc2)n(N)c1=O | -5.72 |
| Oc1ccc(/C=N/NC2=NCCCCC2)c(O)c1 | 1.65 |
| CC(C)(C)C(=O)OCc1nc(-c2ccc(O)c(O)c2)cs1 | -4.53 |
| NC(=S)N/N=C/c1coc2cc(Cl)ccc2c1=O | 1.96 |
| CCn1ccnc1CNC(=O)CC1C(=O)NCCN1Cc1ccc(F)cc1Cl (stereo not drawn) | -3.42 |
| COc1cc(/C=N/NC(=S)Nc2cccnc2)cc(OC)c1O | -3.45 |
| Cn1c(=O)[nH]c(=O)c2c1[nH]c(=S)n2Cc1ccccc1 | -1.96 |
| CC1CCN(C(=O)c2ccc3c(c2)NC(=O)CN3)CC1 | -3.71 |
| O=C(O)c1cccc(NC(=S)N/N=C/c2c[nH]c3ccccc23)c1 | -2.87 |
| O=C(Nc1cccc([N+](=O)[O-])c1)Nn1cnnc1 | -5.02 |
| COc1cc(/C=N\Nc2ccc([N+](=O)[O-])cn2)ccc1OCC(=O)O | 6.51 |
| CC(C)c1ccc(NC(=S)NNc2ccc(Cl)c(C(=O)O)c2)cc1 | -5.45 |
| Cc1nc2ccc(S(=O)(=O)NCC(=O)O)cc2s1 | -0.46 |
| O=C(CSc1ncn[nH]1)Nc1ccnc2ccccc12 | -0.72 |
| CCOc1cccc(/C=N/NC(=S)NCCN2CCOCC2)c1O | 3.05 |
| CCOc1ccc(C2C3=C(CCCC3=O)N(CC(=O)O)C3=C2C(=O)CCC3)cc1 | 0.31 |
| COc1cc(/C=C2/C(=O)NN(c3cccc(Cl)c3)C2=O)cc(Br)c1O | -3.26 |
| O=C(CO/N=C/c1ccccc1O)NNC(=O)c1ccccc1Cl | -40.2 |
| COc1ccc2c(c1)C(C)=CC(C)(C)N2C(=O)Nc1ccccc1 | 0.44 |

| SMILES | inhibition [%] |
| --- | --- |
| Oc1ccc(N2CCN(C(=S)NCc3ccccc3)CC2)cc1 | 0.35 |
| Cc1ccc2nc(-c3cccc(Br)c3)cc(C(=O)Nn3cnnc3)c2c1 | -9.17 |
| CN(C)c1ccc(C(CC(=O)O)C(=O)O)cc1 (stereo not drawn) | -7.14 |
| CC(OC(=O)c1ccc2noc(-c3ccccc3)c2c1)C(N)=O (stereo not drawn) | 2.03 |
| NC(=O)C1CCN(C(=O)/C(=C/c2ccco2)NC(=O)c2ccccc2)CC1 | -6.56 |
| Cc1cccc(NC(=O)c2sc3nc(N4CCOCC4)c4c(c3c2N)CCCC4)c1 | -1.63 |
| CSc1n[nH]c(=S)n1N | -0.69 |
| CC(C)(C)NC(=O)C(c1ccncc1)N(C(=O)CNC(=O)c1ccco1)c1ccc2c(c1)OCO2 (stereo not drawn) | -6.31 |
| Cc1nc2nc[nH]n2c(=O)c1C/C=C/c1ccccc1 | -4.98 |
| COc1ccc(N/C=C(\C2OC(=O)c3ccccc32)[N+](=O)[O-])cc1 (stereo not drawn) | -5.34 |
| c1ccc2c(c1)OCC(c1nn3cnnc3s1)O2 (stereo not drawn) | 2.86 |
| COc1cc(/C=N/Nc2nn3cnnc3c3ccccc23)cc(OC)c1OC | 3.85 |
| ClC1(Cl)CC1CSc1ncn[nH]1 (stereo not drawn) | -4.69 |
| S=c1[nH]nc2c3c4c(sc3ncn12)CCCC4 | -1.23 |
| Cc1ccc(-c2noc(CC(c3ccccc3)c3ccccc3)n2)cc1 | 2.35 |
| CC(/C=C/C1(O)C(C)CC(=O)CC1(C)C)OC1OC(CO)C(O)C(O)C1O (stereo not drawn) | -6.26 |
| Cc1cc2c(C)nc(N/N=C/c3ccccc3)nc2o1 | 3.67 |
| O=C1CCCCN1CCCC(=O)N1CCCC(Nc2ccc(F)cc2)C1 (stereo not drawn) | -1.53 |
| O=c1nc(N/N=C/c2ccco2)cn[nH]1 | 8.33 |
| O=C(COc1ccc([N+](=O)[O-])cc1Cl)Nn1cnnc1 | -1.51 |
| O=C(Nc1ccccc1Cl)Nn1cnnc1 | -5.2 |
